This note sets out measurements from ChEMBL document CHEMBL1122009, “Activated N-nitrosocarbamates for regioselective synthesis of N-nitrosoureas” (J Med Chem, 1982).

Several values for one entry are separate records, joined by “and”; a condition that tells them apart may be missing. Equal values may be shown once. Activity calls are given as the source filed them.

The term T/C denotes the result in the treated group divided by that in the control group, in per cent. Usually LD50 stands for the dose expected to kill half of the subjects tested. Higher therefore signals a less toxic substance.

Data set [1] deals with Mus musculus. In words: Compound was tested for its antitumor activity on L1210 leukemia in mice at the dose of 60 mg/kg (i.p.); High percent value. The data set is classed as functional, organism-based. Details: dose 60 mg/kg. A digest of the protocol: (§1)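 B6D2F1 adult mice inoculated ip with 10^5 L1210 cells on day 0. Drug given ip in olive oil on day 1, repeated days 5 and 9 only in mice without toxicity signs. Daily mortality monitoring with autopsy to assign leukemic vs toxic death. Index I = T/C × 100 from median survival; active if I > 125 and Wilcoxon W test significant; ∞ means >50% cured.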

The test system of data set [2] is Mus musculus. The data set is described as follows: Compound was tested for its antitumor activity on L1210 leukemia in mice at the dose of 20 mg/kg (i.p.). The data set is classed as functional. The note with it: route intraperitoneal. A digest of the protocol: as §1
The nature of data set [3]: Acute LD50 of compound was evaluated on L1210 leukemia in mice. The note with it: mouse, in vivo. The data set is classed as ADME, organism-based. A digest of the protocol:
(§2)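 Adult B6D2F1 mice were inoculated ip with 10^5 L1210 leukemia cells on day 0. Compound in olive oil (2-150 mg/kg, ip) was given on day 1 and repeated on days 5 and 9 only in mice without signs of toxicity. Mortality was monitored daily, with autopsy to separate leukemic from toxic deaths. Acute LD50 was determined graphically.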

The test system of data set [4] is Mus musculus. The data set is described as follows: Compound was tested for its antitumor activity on L1210 leukemia in mice at the dose of 30 mg/kg (i.p.); High percent value. The format is functional, organism-based. Details: dose 30 mg/kg. A digest of the protocol:
as §1

In data set [5] the test system is Mus musculus. The data set is described as follows: Compound was tested for its antitumor activity on L1210 leukemia in mice at the dose of 10 mg/kg (i.p.). The data set is classed as functional. To be noted: route intraperitoneal. A digest of the protocol: as §1
Data set [6] relates to Mus musculus. The data set is described as follows: Compound was tested for its antitumor activity on L1210 leukemia in mice at the dose of 2 mg/kg (i.p.). The format is functional. To be noted: route intraperitoneal. A digest of the protocol: as §1
The test system of data set [7] is Mus musculus. The data set is described as follows: Compound was tested for its antitumor activity on L1210 leukemia in mice at the dose of 5 mg/kg (i.p.). The format is functional. To be noted: route intraperitoneal. Summed up:
as §1

In data set [8] the test system is Mus musculus. The data set is described as follows: Compound was tested for its antitumor activity on L1210 leukemia in mice at the dose of 90 mg/kg (i.p.); Toxic. The data set is classed as functional, organism-based. On the set-up: dose 90 mg/kg. Summed up:
as §1

Data set [9] can be described thus: Acute LD50 of compound was evaluated on L1210 leukemia in mice when administered intraperitoneally. The format is ADME, organism-based. The note with it: mouse, in vivo, ip. Summed up:
as §2

The subject of data set [10] is Mus musculus. The data set is described as follows: Compound was tested for its antitumor activity on L1210 leukemia in mice at the dose of 20 mg/kg (i.p.); High percent value. The format is functional, organism-based. On the set-up: dose 20 mg/kg. A digest of the protocol: as §1
For data set [11], the system named is Mus musculus. In words: Compound was tested for its antitumor activity on L1210 leukemia in mice at the dose of 2 mg/kg (i.p.); Not significant. The format is functional, organism-based. On the set-up: dose 2 mg/kg. A digest of the protocol: as §1
Data set [12] has as its system Mus musculus. In words: Compound was tested for its antitumor activity on L1210 leukemia in mice at the dose of 10 mg/kg (i.p.); High percent value. On the set-up: dose 10 mg/kg. The format is functional, organism-based. Summed up:
as §1

Data set [13] deals with Mus musculus. In words: Compound was tested for its antitumor activity on L1210 leukemia in mice at the dose of 30 mg/kg (i.p.); Toxic. The data set is classed as functional, organism-based. On the set-up: dose 30 mg/kg. Summed up:
as §1

The test system of data set [14] is Mus musculus. The data set is described as follows: Compound was tested for its antitumor activity on L1210 leukemia in mice at the dose of 3.2 mg/kg (i.p.). The data set is classed as functional. The note with it: route intraperitoneal. Summed up:
as §1

The subject of data set [15] is Mus musculus. In words: Compound was tested for its antitumor activity on L1210 leukemia in mice at the dose of 20 mg/kg (i.p.); Toxic. The format is functional, organism-based. On the set-up: dose 20 mg/kg. A digest of the protocol: as §1
In data set [16] the test system is Mus musculus. The data set is described as follows: Compound was tested for its antitumor activity on L1210 leukemia in mice at the dose of 8 mg/kg (i.p.). The data set is classed as functional. The note with it: route intraperitoneal. Summed up: as §1
Data set [17] concerns Mus musculus. The data set is described as follows: Compound was tested for its antitumor activity on L1210 leukemia in mice at the dose of 3.2 mg/kg (i.p.); Not significant. The format is functional, organism-based. On the set-up: dose 3.2 mg/kg. A digest of the protocol:
as §1

Data set [18] concerns Mus musculus. In words: Compound was tested for its antitumor activity on L1210 leukemia in mice at the dose of 8 mg/kg (i.p.); Not significant. The data set is classed as functional, organism-based. Details: dose 8 mg/kg.
Data set [19] relates to Mus musculus. In words: Compound was tested for its antitumor activity on L1210 leukemia in mice at the dose of 50 mg/kg (i.p.); Not significant. The data set is classed as functional, organism-based. On the set-up: dose 50 mg/kg.
In data set [20] the test system is Mus musculus. In words: Compound was tested for its antitumor activity on L1210 leukemia in mice at the dose of 20 mg/kg (i.p.); Not significant. Details: dose 20 mg/kg. The data set is classed as functional, organism-based.

Consider `O=NN(CCCl)C(=O)NCCSSCCNC(=O)N(CCCl)N=O` [DITIOMUSTINE], for which the T/C entry in the data set with Mus musculus [1] is “High percent value”; in the data set on Mus musculus [2] it was 228%; in the data set on Mus musculus [4], “High percent value”; in the data set with Mus musculus [5] it was 151%; with Mus musculus [6], 111%; in the data set with Mus musculus [7], 212% and 133%. Also, the T/C result is “Toxic” in the data set on Mus musculus [8], “High percent value” with Mus musculus [10], “High percent value” in the data set on Mus musculus [12] and “Toxic” in the data set with Mus musculus [13]. For the same compound, the LD50 is 75 mg/kg in [3] and 28 mg/kg in data set [9]. In addition, the T/C entry in the data set with Mus musculus [11] was “inactive”.
For `O=NN(CCCl)C(=O)ON1C(=O)CCC1=O`, the T/C is 125% with Mus musculus [14], “Toxic” in the data set on Mus musculus [15] and 137% with Mus musculus [16]. In data set [9], this compound displayed an LD50 of 36 mg/kg.
For `O=NN(CCCl)C(=O)Oc1ccc([N+](=O)[O-])cc1`, the T/C entry in the data set on Mus musculus [17] and with Mus musculus [18] was “inactive” throughout. The LD50 in [9] amounted to 17 mg/kg.
Consider `CN(N=O)C(=O)ON1C(=O)CCC1=O`, for which the T/C entry in the data set on Mus musculus [19], in the data set on Mus musculus [20] and with Mus musculus [18] was “inactive” in each case. In addition, in data set [9], the LD50 stood at 115 mg/kg.
